For orientation: inhibition means the change of the read-out against control, counted positive when it falls. The term CC50 denotes the concentration giving 50% cytotoxicity. The term IC50 denotes the concentration that gives 50% inhibition.

Experimental findings from ChEMBL document CHEMBL4396972, “Glycyrrhizic acid derivatives as Dengue virus inhibitors” (Bioorg Med Chem Lett, 2019) are described below.

The source made the active and inactive calls. The calls are words filed in the database; no cut-off is given here.

For data set [1], the system named is dengue virus type 2. In words: Antiviral activity against DENV2 16681 infected in African green monkey Vero E6 cells assessed as reduction in virus induced cytopathic effect at 10 uM measured after 96 hrs by reverse phase contrast microscopy. Type of data set: functional, organism-based. Particulars: Vero C1008. The essentials: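 Vero E6 cells in supporting DMEM infected with DENV2 strain 16681 (MOI 0.01), then treated immediately with compound at 10 μM. After 96 h incubation, cytopathic effect photographed by reverse phase-contrast microscopy and scored semi-quantitatively (−, +, ++, +++) against infected controls.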

In data set [2] the test system is dengue virus type 2. In words: Antiviral activity against DENV2 16681 infected in human A549 cells assessed as inhibitory rate of NS4B positive cells at 0.1 to 10 uM measured after 120 hrs post infection by DAPI staining based immunofluorescence method. Format: functional, organism-based.
The test system of data set [3] is dengue virus type 2. In words: Antiviral activity against DENV2 16681 infected in African green monkey Vero E6 cells assessed as reduction in virus induced cytopathic effect measured after 96 hrs by reverse phase contrast microscopy. Type of data set: functional, organism-based. Particulars: Vero C1008. The method in brief:
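Vero E6 cells in DMEM infected with DENV2 16681 at MOI 0.01, compound added immediately (screen at 10 μM, then 0, 0.1, 1, 10 μM). Photographed 96 h post infection by phase-contrast microscopy. CPE reduction scored qualitatively (−, +, ++, +++).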
(Damage to the host cells serves as the signal in cytopathic effect assays.)

In another data set the test system is Vero C1008. In words: Cytotoxicity against African green monkey Vero E6 cells assessed as reduction in survival rate measured after 48 hrs by MTT assay. Format: cell-based. Particulars: chlorocebus sabaeus, vero c1008, 48 h. The essentials:
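MTT viability test on Vero E6 cells in DMEM over a range of compound concentrations. CC50 calculated from survival of treated cells relative to mock cells.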

The subject of data set [4] is dengue virus type 2. In words: Antiviral activity against DENV2 16681 infected in African green monkey Vero E6 cells assessed as inhibitory rate of NS4B positive cells at 1 uM measured after 96 hrs incubation by DAPI staining based immunofluorescence method. Format: functional. Particulars: Dengue virus, 16681, Vero C1008, 96 h. The essentials:
(§1)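 Vero E6 cells in DMEM infected with DENV2 strain 16681 at MOI 0.01, treated at once with compound (0, 0.1, 1, 10 μM), 96 h. Immunofluorescence with anti-NS4B antibody and DAPI counterstain. Infectivity taken as NS4B-positive cells over DAPI-stained total cells. Inhibitory rate = (1 − NS4B-positive % treated infected / NS4B-positive % mock-treated infected) × 100.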

A short description of data set [5]: Therapeutic index, ratio of CC50 for African green monkey Vero E6 cells to IC50 for DENV2 16681 infected in African green monkey Vero E6 cells. Type of data set: toxicity, Vero C1008. Conditions: read-out: Ratio CC50/IC50. The essentials: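 TI = CC50/IC50. CC50 comes from the Vero E6 MTT survival test. IC50 comes from the NS4B-positive cell fraction by immunofluorescence in DENV2 16681-infected Vero E6 cells (MOI 0.01, 96 h, 0–10 μM).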

Data set [6] concerns dengue virus type 2. In words: Antiviral activity against DENV2 16681 infected in African green monkey Vero E6 cells assessed as inhibitory rate of NS4B positive cells at 10 uM measured after 96 hrs incubation by DAPI staining based immunofluorescence method. Format: functional. Conditions: Dengue virus, 16681, Vero C1008, 96 h. The method in brief: as §1
Data set [7] deals with dengue virus type 2. In words: Antiviral activity against DENV2 16681 infected in African green monkey Vero E6 cells assessed as inhibitory rate of NS4B positive cells measured after 96 hrs incubation by DAPI staining based immunofluorescence method. Format: functional, organism-based. Conditions: for IC50: Dengue virus, 16681, Vero C1008, 96 h; for inhibition: Vero C1008. The method in brief:
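Vero E6 cells in DMEM, infected with DENV2 strain 16681 at MOI 0.01 and treated with compound (0, 0.1, 1, 10 μM; single 10 μM for screening). After 96 h, immunofluorescence with anti-NS4B antibody and DAPI nuclear counterstain. Infectivity = NS4B-positive cells / DAPI-stained cells. Inhibitory rate = (1 − NS4B-positive % treated / NS4B-positive % mock-treated infected) × 100. IC50 derived from NS4B-positive percentages across concentrations.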

The subject of data set [8] is dengue virus type 2. In words: Antiviral activity against DENV2 16681 infected in human A549 cells assessed as reduction in virus induced cytopathic effect at 0.1 to 10 uM measured after 120 hrs post infection by light microscopy. Format: functional, organism-based.

On to `CC[C@H](C)[C@H](NC(=O)[C@H]1O[C@@H](O[C@H]2[C@@H](O[C@H]3CC[C@]4(C)[C@H]5C(=O)C=C6[C@@H]7C[C@@](C)(C(=O)N[C@H](C(=O)O)[C@@H](C)CC)CC[C@]7(C)CC[C@@]6(C)[C@]5(C)CC[C@H]4C3(C)C)O[C@H](C(=O)N[C@H](C(=O)O)[C@@H](C)CC)[C@@H](O)[C@@H]2O)[C@H](O)[C@@H](O)[C@@H]1O)C(=O)O`, for which the inhibition entry in the data set with dengue virus type 2 [1], in the data set with dengue virus type 2 [2] and with dengue virus type 2 [8] was “Active” in each case. Also, the inhibition result with dengue virus type 2 [3] and in the data set on dengue virus type 2 [7] was “Dose-dependent effect” in each case. In addition, the CC50 with Vero C1008 is more than 100 µM. In the data set on dengue virus type 2 [4], the inhibition at 1 µM turned out to be 20.2%. In addition, in [5], the selectivity ratio was more than 76.3. For the same compound, the inhibition at 10 µM in the data set on dengue virus type 2 [6] is 95.7%. Moreover, the concentration for half-maximal inhibition (IC50) in the data set on dengue virus type 2 [7] was determined as 1.3 µM.

`CC1(C)[C@@H](O[C@H]2O[C@H](C(=O)N[C@@H](Cc3ccc(O)cc3)C(=O)O)[C@@H](O)[C@H](O)[C@H]2O[C@@H]2O[C@H](C(=O)N[C@@H](Cc3ccc(O)cc3)C(=O)O)[C@@H](O)[C@H](O)[C@H]2O)CC[C@]2(C)[C@H]3C(=O)C=C4[C@@H]5C[C@@](C)(C(=O)N[C@@H](Cc6ccc(O)cc6)C(=O)O)CC[C@]5(C)CC[C@@]4(C)[C@]3(C)CC[C@@H]12`: in the data set with dengue virus type 2 [1], the inhibition result was “Active”. In addition, in the data set with dengue virus type 2 [3], the inhibition entry was “Dose-dependent effect”. Besides, the CC50 in the data set with Vero C1008 was more than 100 µM. In data set [5], the selectivity ratio is more than 46.5. Also, the inhibition at 10 µM in the data set with dengue virus type 2 [6] is 68.5%. For the same compound, in the data set with dengue virus type 2 [7], the IC50 worked out at 2.2 µM and the inhibition result was “Dose-dependent effect”.

For `CC1(C)[C@@H](O[C@H]2O[C@H](C(=O)O)[C@@H](O)[C@H](O)[C@H]2O[C@@H]2O[C@H](C(=O)O)[C@@H](O)[C@H](O)[C@H]2O)CC[C@]2(C)[C@H]3C(=O)C=C4[C@@H]5C[C@@](C)(C(=O)O)CC[C@]5(C)CC[C@@]4(C)[C@]3(C)CC[C@@H]12` [GLYCYRRHIZIN], the inhibition result in the data set on dengue virus type 2 [1] is “Active”. Also, in the data set on dengue virus type 2 [3], the inhibition result is “Dose-dependent effect”. Further, the CC50 with Vero C1008 is more than 100 µM. The selectivity ratio in data set [5] was more than 12.3. For the same compound, the inhibition at 10 µM in the data set on dengue virus type 2 [6] was determined as 70.5%. For the same compound, in the data set with dengue virus type 2 [7], the IC50 stood at 8.1 µM and the inhibition result was “Dose-dependent effect”.
